Assays:
[1] = Half life in HIV-negative human at 300 mg, po administered every 12 hrs; assay type: ADME, organism-based; conditions: in vivo
Method in brief: (§1)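 Healthy HIV-negative volunteers, open-label sequential periods at steady state. […] Plasma (EDTA) drawn predose and 1–12 h (plus 24 h) on last day of period. Atazanavir measured by HPLC-UV 212 nm, linear 25–20,000 ng/ml. Noncompartmental analysis; AUC24 taken as doubled AUC12.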

[2] = Half life in HIV-negative human at 300 mg, po administered every 12 hrs coadministered with 600 mg of rifampin every 24 hrs; assay type: ADME, organism-based; conditions: in vivo; method in brief: as §1
[3] = Half life in HIV-negative human at 400 mg, po administered every 12 hrs coadministered with 600 mg of rifampin every 24 hrs; assay type: ADME, organism-based; conditions: in vivo; method in brief: as §1
[4] = Tmax in HIV-negative human at 300 mg, po administered every 12 hrs; assay type: ADME, organism-based; conditions: in vivo; method in brief: as §1
[5] = Tmax in HIV-negative human at 300 mg, po administered every 12 hrs coadministered with 600 mg of rifampin every 24 hrs; assay type: ADME, organism-based; conditions: in vivo; method in brief: as §1
[6] = Tmax in HIV-negative human at 400 mg, po administered every 12 hrs coadministered with 600 mg of rifampin every 24 hrs; assay type: ADME, organism-based; conditions: in vivo; method in brief: as §1
[7] = Cmax in HIV-negative human at 300 mg, po administered every 12 hrs; assay type: ADME, organism-based; parameters: dose 300 mg, route oral; conditions: in vivo; method in brief: as §1
[8] = Cmax in HIV-negative human at 300 mg, po administered every 12 hrs coadministered with 600 mg of rifampin every 24 hrs; assay type: ADME, organism-based; parameters: dose 300 mg, route oral; conditions: in vivo; method in brief: as §1
[9] = Cmax in HIV-negative human at 400 mg, po administered every 12 hrs coadministered with 600 mg of rifampin every 24 hrs; assay type: ADME, organism-based; parameters: dose 400 mg, route oral; conditions: in vivo; method in brief: as §1
[10] = Drug level in HIV-negative human serum at 300 mg, po administered every 12 hrs measured at 12 hrs; assay type: ADME, organism-based
Method in brief: (§2)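 Steady-state atazanavir level 12 h after morning dose, sampled before the evening dose and read directly from observed data. […] Plasma measured by HPLC-UV at 212 nm after tert-butyl methyl ether extraction. Linear range 25–20,000 ng/ml.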

[11] = Drug level in HIV-negative human serum at 300 mg, po administered every 12 hrs coadministered with 600 mg of rifampin every 24 hrs measured at 12 hrs; assay type: ADME, organism-based; method in brief: as §2
[12] = Drug level in HIV-negative human serum at 400 mg, po administered every 12 hrs coadministered with 600 mg of rifampin every 24 hrs measured at 12 hrs; assay type: ADME, organism-based; method in brief: as §2
[13] = AUC (12 hrs) in HIV-negative human at 300 mg, po administered every 12 hrs; assay type: ADME, organism-based; parameters: time < 12 hr, dose 300 mg, route oral; conditions: plasma; method in brief: as §1
[14] = AUC (12 hrs) in HIV-negative human at 300 mg, po administered every 12 hrs coadministered with 600 mg of rifampin every 24 hrs; assay type: ADME, organism-based; parameters: dose 300 mg, time < 12 hr, route oral; conditions: plasma; method in brief: as §1
[15] = AUC (12 hrs) in HIV-negative human at 400 mg, po administered every 12 hrs coadministered with 600 mg of rifampin every 24 hrs; assay type: ADME, organism-based; parameters: dose 400 mg, time < 12 hr, route oral; conditions: plasma; method in brief: as §1
[16] = AUC (24 hrs) in HIV-negative human at 300 mg, po administered every 12 hrs; assay type: ADME, organism-based; parameters: dose 300 mg, time < 24 hr, route oral; conditions: plasma; method in brief: as §1
[17] = AUC (24 hrs) in HIV-negative human at 300 mg, po administered every 12 hrs coadministered with 600 mg of rifampin every 24 hrs; assay type: ADME, organism-based; parameters: dose 300 mg, time < 24 hr, route oral; conditions: plasma; method in brief: as §1
[18] = AUC (24 hrs) in HIV-negative human at 400 mg, po administered every 12 hrs coadministered with 600 mg of rifampin every 24 hrs; assay type: ADME, organism-based; parameters: dose 400 mg, time < 24 hr, route oral; conditions: plasma; method in brief: as §1
Homo sapiens [19] = experiment: Terminal apparent distribution volume in HIV-negative human serum at 300 mg, po administered every 12 hrs; assay type: ADME, organism-based; conditions: in vivo; method in brief: as §1
Homo sapiens [20] = experiment: Terminal apparent distribution volume in HIV-negative human serum at 300 mg, po administered every 12 hrs coadministered with 600 mg of rifampin every 24 hrs; assay type: ADME, organism-based; conditions: in vivo; method in brief: as §1
Homo sapiens [21] = experiment: Terminal apparent distribution volume in HIV-negative human serum at 400 mg, po administered every 12 hrs coadministered with 600 mg of rifampin every 24 hrs; assay type: ADME, organism-based; conditions: in vivo; method in brief: as §1
[22] = Apparent oral clearance in HIV-negative human serum at 300 mg, po administered every 12 hrs; assay type: ADME, organism-based; method in brief: as §1
[23] = Apparent oral clearance in HIV-negative human serum at 300 mg, po administered every 12 hrs coadministered with 600 mg of rifampin every 24 hrs; assay type: ADME, organism-based; method in brief: as §1
[24] = Apparent oral clearance in HIV-negative human serum at 300 mg, po administered every 12 hrs coadministered with […] every 24 hrs; assay type: ADME, organism-based
[25] = Cmax in HIV-negative human at 300 mg coadministered with 100 mg of ritonavir every 24 hrs; assay type: ADME, organism-based; parameters: dose 300 mg; conditions: in vivo
[26] = Cmax in HIV-negative human at 400 mg administered every 24 hrs; assay type: ADME, organism-based; parameters: dose 400 mg; conditions: in vivo
[27] = AUC (24hrs) in HIV-negative human at 400 mg administered every 24 hrs; assay type: ADME, organism-based; conditions: plasma
Homo sapiens [28] = species on record: Homo sapiens; experiment: Toxicity in HIV-negative human assessed as grade 3 fatigue; assay type: organism-based; conditions: in vivo
Homo sapiens [29] = experiment: Toxicity in HIV-negative human assessed as alanine aminotransferase levels at 300 mg, po administered every 12 hrs; assay type: organism-based; conditions: in vivo
Homo sapiens [30] = experiment: Toxicity in HIV-negative human assessed as alanine aminotransferase levels at 300 mg, po administered every 12 hrs administered every 12 hrs coadministered with 600 mg of rifampin every 24 hrs; assay type: organism-based; conditions: in vivo
Homo sapiens [31] = experiment: Toxicity in HIV-negative human assessed as creatinine levels at 300 mg, po administered every 12 hrs; assay type: organism-based; conditions: in vivo
Homo sapiens [32] = experiment: Toxicity in HIV-negative human assessed as creatinine levels at 300 mg, po administered every 12 hrs administered every 12 hrs coadministered with 600 mg of rifampin every 24 hrs; assay type: organism-based; conditions: in vivo
Homo sapiens [33] = experiment: Toxicity in HIV-negative human assessed as hemoglobin level at 300 mg, po administered every 12 hrs; assay type: organism-based; conditions: in vivo
Homo sapiens [34] = experiment: Toxicity in HIV-negative human assessed as hemoglobin level at 300 mg, po administered every 12 hrs administered every 12 hrs coadministered with 600 mg of rifampin every 24 hrs; assay type: organism-based; conditions: in vivo
Homo sapiens [35] = experiment: Toxicity in HIV-negative human assessed as bilirubin level at 300 mg, po administered every 12 hrs; assay type: organism-based; conditions: in vivo
Method in brief: (§3)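 Serum bilirubin measured at commercial laboratories as a safety test during steady-state dosing periods in healthy HIV-negative volunteers.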

Homo sapiens [36] = experiment: Toxicity in HIV-negative human assessed as bilirubin level at 300 mg, po administered every 12 hrs administered every 12 hrs coadministered with 600 mg of rifampin every 24 hrs; assay type: organism-based; conditions: in vivo; method in brief: as §3
Homo sapiens [37] = experiment: Toxicity in human with two gilbert's genotype homozygotes assessed as bilirubin level at 300 mg, po administered every 12 hrs; assay type: organism-based; conditions: in vivo
Homo sapiens [38] = experiment: Toxicity in human with six gilbert's genotype heterozygotes assessed as bilirubin level at 300 mg, po administered every 12 hrs; assay type: organism-based; conditions: in vivo
Homo sapiens [39] = experiment: Toxicity in gilbert's genotype lacking human assessed as bilirubin level at 300 mg, po administered every 12 hrs; assay type: organism-based; conditions: in vivo
[40] = AUC (24 hrs) in HIV-negative human at 300 mg coadministered with 100 mg of ritonavir every 24 hrs; assay type: ADME, organism-based; parameters: dose 300 mg, time < 24 hr; conditions: plasma
Homo sapiens [41] = experiment: Toxicity in HIV-negative human assessed as bilirubin level at 400 mg, po administered every 12 hrs coadministered with 600 mg of rifampin every 24 hrs; conditions: in vivo
Homo sapiens [42] = experiment: Toxicity in HIV-negative human assessed as hemoglobin level at 400 mg, po administered every 12 hrs coadministered with 600 mg of rifampin every 24 hrs; conditions: in vivo
Homo sapiens [43] = experiment: Toxicity in HIV-negative human assessed as creatinine levels at 400 mg, po administered every 12 hrs coadministered with 600 mg of rifampin every 24 hrs; conditions: in vivo
Homo sapiens [44] = experiment: Toxicity in HIV-negative human assessed as alanine aminotransferase levels at 400 mg, po administered every 12 hrs coadministered with 600 mg of rifampin every 24 hrs; conditions: in vivo

## COC(=O)N[C@H](C(=O)N[C@@H](Cc1ccccc1)[C@@H](O)CN(Cc1ccc(-c2ccccn2)cc1)NC(=O)[C@@H](NC(=O)OC)C(C)(C)C)C(C)(C)C [ATAZANAVIR]
[1]
  half-life: 5.1 h
[2]
  half-life: 2.2 h
[3]
  half-life: 2.4 h
[4]
  Tmax: 3.2 h
[5]
  Tmax: 2.7 h
[6]
  Tmax: 2.9 h
[7]
  Cmax: 3910 ng/mL
[8]
  Cmax: 1430 ng/mL
[9]
  Cmax: 2360 ng/mL
[10]
  concentration at 12 h: 811 ng/mL
[11]
  concentration at 12 h: 44 ng/mL
[12]
  concentration at 12 h: 113 ng/mL
[13]
  AUC at 12 h: 23800 ng·h/mL
[14]
  AUC at 12 h: 5100 ng·h/mL
[15]
  AUC at 12 h: 9800 ng·h/mL
[16]
  AUC at 24 h: 47600 ng·h/mL
[17]
  AUC at 24 h: 10300 ng·h/mL
[18]
  AUC at 24 h: 19600 ng·h/mL
Homo sapiens [19]
  Vbeta: 78 L
Homo sapiens [20]
  Vbeta: 252 L
Homo sapiens [21]
  Vbeta: 171 L
[22]
  CL/F: 202 mL/min
[23]
  CL/F: 1390 mL/min
[24]
  CL/F: 808 mL/min
[25]
  Cmax: 6130 ng/mL
[26]
  Cmax: 5200 ng/mL
[27]
  AUC at 24 h: 29300 ng·h/mL
Homo sapiens [28]
  Activity: 7%
Homo sapiens [29]
  Activity: Non-toxic
Homo sapiens [30]
  Activity: Non-toxic
Homo sapiens [31]
  Activity: Non-toxic
Homo sapiens [32]
  Activity: Non-toxic
Homo sapiens [33]
  Activity: Non-toxic
Homo sapiens [34]
  Activity: Non-toxic
Homo sapiens [35]
  Activity: Toxic
Homo sapiens [36]
  Activity: Non-toxic
Homo sapiens [37]
  Activity: 5 mg/dL
Homo sapiens [38]
  Activity: 4.1 mg/dL
Homo sapiens [39]
  Activity: 2.6 mg/dL
[40]
  AUC at 24 h: 61400 ng·h/mL
Homo sapiens [41]
  Activity: Non-toxic
Homo sapiens [42]
  Activity: Non-toxic
Homo sapiens [43]
  Activity: Non-toxic
Homo sapiens [44]
  Activity: Non-toxic

— ChEMBL document CHEMBL1143406 (Antimicrob Agents Chemother, 2007)
